This note sets out measurements from ChEMBL document CHEMBL5705889, “Novel mutant-selective EGFR kinase inhibitors against EGFR T790M” (Nature, 2009).

A word on the Kd: it is the constant that tells how readily two partners part at equilibrium. For orientation: IC50 means the concentration at which inhibition is half-maximal. In general, bioavailability refers to dose-corrected exposure relative to a reference, in per cent. A word on the half-life: it is how long it takes for the measured level to halve. One may read the AUC(0-inf) as the area under the concentration-time curve extrapolated to infinity. A lower AUC(0-inf) goes with less exposure. What is called MRT is a mean duration of stay, worked out from the concentration-time curve.

Activity calls are given as the source filed them. The calls are words filed in the database; no cut-off is given here.

Data set [1] addresses NUAK family SNF1-like kinase 1 (Homo sapiens, UniProt O60285). The data set is described as follows: Binding affinity to ARK5 (unknown origin) assessed as dissociation constant.
Data set [2] concerns Mus musculus. Put plainly: In vivo antitumor activity in transgenic mouse harboring EGFR Del19/T790M mutant assessed as tumor regression at 25 mg/kg, administered via gavage for 2 weeks. Type of data set: functional, organism-based. Put shortly: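 Inducible bitransgenic mice carrying EGFR T790M/L858R or exon19 deletion-T790M were dosed by daily gavage at 25mg/kg. The vehicle was 10% 1-methyl-2-pyrrolidinone:90% PEG-300, and the control group received vehicle alone. Tumor response was followed by MRI scanning.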

Data set [3] is described as follows: Drug concentration in mouse plasma at 1 mg/kg, iv administered as single dose and measured after 1 hrs. Type of data set: ADME, organism-based.
For data set [4], the system named is Mus musculus. The data set is described as follows: Invivo antitumor activity in transgenic mouse harboring EGFR L858R/T790M mutant assessed as decrease in cellularity at 25 mg/kg administered via gavage for 2 weeks by H&E staining based analysis. The class given is functional, organism-based. An outline of the steps: (§1)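 EGFR-TL (L858R/T790M) or exon19 deletion-T790M (TD) inducible bitransgenic mice dosed by oral gavage daily at 25 mg/kg; vehicle 10% 1-methyl-2-pyrrolidinone:90% PEG-300. Tumors followed by MRI; lung histology by standard protocols.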

A short description of data set [5]: cells. The class given is functional, cell-based. The note with it: Homo sapiens, HCC827 Gefitinib-resistant (GR) cell, 72 h.
In a further data set the test system is PC-9. Put plainly: Prevention of EGFR T790M mutant development in human PC-9 cells harboring delE746_A750 mutant assessed as reduction in resistant cells with T790M mutant at 1 uM. Type of data set: functional, cell-based.
The subject of data set [6] is BaF3. Put plainly: cells. The class given is functional, cell-based. The note with it: Mus musculus, BaF3, 72 h.
Data set [7] concerns BaF3. The data set is described as follows: cells. Type of data set: functional, cell-based. The following applies: Mus musculus, BaF3, 72 h. This is another data set of the same source.
Data set [8] concerns Mus musculus. The data set is described as follows: Invivo antitumor activity in transgenic mouse harboring EGFR del19/T790M mutant assessed as decrease in cellularity at 25 mg/kg administered via gavage for 2 weeks by H&E staining based analysis. Type of data set: functional, organism-based. An outline of the steps: as §1
For data set [9], the target named is Receptor-type tyrosine-protein kinase FLT3 (Homo sapiens, UniProt P36888, D835Y). The data set is described as follows: Binding affinity to FLT3 D835Y mutant (unknown origin) assessed as dissociation constant.
The nature of data set [10]: Oral bioavailability in mouse at 10 mg/kg administered as single dose. Type of data set: ADME, organism-based. The note with it: in vivo.
In data set [11] the test system is Mus musculus. Put plainly: Invivo antitumor activity in transgenic mouse harboring EGFR L858R/T790M mutant assessed as remodelling/scarring at 25 mg/kg administered via gavage for 2 weeks by H&E staining based analysis. Type of data set: functional, organism-based. An outline of the steps:
as §1

The target in data set [12] is Tyrosine-protein kinase JAK2 (Homo sapiens, UniProt O60674). The data set is described as follows: Inhibition of TEL fused JAK2 (unknown origin) transformed in mouse BaF3 cells. Type of data set: cell-based.
Chain of Tyrosine-protein kinase JAK2 (O60674 whole entry, looked up, the tested form may be a part): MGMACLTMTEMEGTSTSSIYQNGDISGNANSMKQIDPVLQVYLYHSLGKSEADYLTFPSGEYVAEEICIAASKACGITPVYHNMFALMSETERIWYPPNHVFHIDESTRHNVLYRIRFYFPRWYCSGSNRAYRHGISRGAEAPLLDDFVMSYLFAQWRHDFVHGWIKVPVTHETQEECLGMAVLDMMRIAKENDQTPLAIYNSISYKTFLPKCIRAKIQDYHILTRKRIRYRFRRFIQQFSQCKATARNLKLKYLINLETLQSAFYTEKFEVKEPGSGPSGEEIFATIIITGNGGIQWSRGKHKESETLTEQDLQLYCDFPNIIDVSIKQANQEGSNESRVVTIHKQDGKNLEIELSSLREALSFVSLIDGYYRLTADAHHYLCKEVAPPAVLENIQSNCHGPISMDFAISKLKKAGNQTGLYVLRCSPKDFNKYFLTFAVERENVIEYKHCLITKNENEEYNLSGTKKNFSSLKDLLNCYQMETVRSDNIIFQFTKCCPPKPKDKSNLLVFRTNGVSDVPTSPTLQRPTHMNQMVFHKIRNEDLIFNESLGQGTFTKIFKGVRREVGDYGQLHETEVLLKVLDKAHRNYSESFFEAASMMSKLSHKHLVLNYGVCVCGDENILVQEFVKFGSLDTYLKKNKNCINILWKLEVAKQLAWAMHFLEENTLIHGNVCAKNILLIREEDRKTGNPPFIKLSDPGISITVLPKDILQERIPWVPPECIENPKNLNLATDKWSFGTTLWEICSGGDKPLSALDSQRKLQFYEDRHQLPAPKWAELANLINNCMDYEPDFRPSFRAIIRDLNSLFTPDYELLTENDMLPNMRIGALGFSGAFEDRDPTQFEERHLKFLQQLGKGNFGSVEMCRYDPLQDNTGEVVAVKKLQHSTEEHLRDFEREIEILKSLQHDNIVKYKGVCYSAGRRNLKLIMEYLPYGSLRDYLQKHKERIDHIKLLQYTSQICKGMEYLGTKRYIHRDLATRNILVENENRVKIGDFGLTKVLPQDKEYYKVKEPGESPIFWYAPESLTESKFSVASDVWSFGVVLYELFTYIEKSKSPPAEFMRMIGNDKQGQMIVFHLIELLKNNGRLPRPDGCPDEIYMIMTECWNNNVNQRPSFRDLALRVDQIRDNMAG
For data set [13], the system named is Mus musculus. Put plainly: Invivo antitumor activity in transgenic mouse harboring EGFR L858R/T790M mutant assessed as reduction in nodule remnants in tumor at 25 mg/kg administered via gavage for 2 weeks by H&E staining based analysis. The class given is functional, organism-based. An outline of the steps:
as §1

The nature of data set [14]: Half-life in mouse at 10 mg/kg, po administered as single dose. Type of data set: ADME, organism-based. The note with it: in vivo.
Data set [15] in a line: AUC(0 to infinity) in mouse at 10 mg/kg, po administered as single dose. The following applies: in vivo. The class given is ADME, organism-based.
For data set [16], the system named is BaF3. The data set is described as follows: cells. Type of data set: functional, cell-based. The following applies: Mus musculus, BaF3, 72 h. The source holds these as a separate data set.
In a further data set the test system is NCI-H3255. The data set is described as follows: Antiproliferative activity against human NCI-H3255 cells harboring EGFR L858R mutant assessed as inhibition of cell growth incubated for 72 hrs by MTS assay. Type of data set: functional, cell-based. The note with it: NCI-H3255, 72 h. A general note: Tetrazolium dyes change colour on reduction, which living cells bring about.

Data set [17] can be described thus: MRT in mouse at 1 mg/kg, iv administered as single dose. The class given is ADME, organism-based. The following applies: in vivo.
Data set [18] is described as follows: cells. The class given is functional, cell-based. The note with it: Homo sapiens, Gefitinib-resistant PC9, 72 h.
A short description of data set [19]: Drug concentration in mouse plasma at 10 mg/kg, po administered as single dose and measured after 6 hrs. The class given is ADME, organism-based.
A short description of data set [20]: Drug concentration in mouse plasma at 10 mg/kg, po administered as single dose and measured after 0.5 hrs. Type of data set: ADME, organism-based.
Data set [21] is described as follows: Drug concentration in mouse plasma at 1 mg/kg, iv administered as single dose and measured after 8 hrs. The class given is ADME, organism-based.

Chain of NUAK family SNF1-like kinase 1 (O60285 whole entry): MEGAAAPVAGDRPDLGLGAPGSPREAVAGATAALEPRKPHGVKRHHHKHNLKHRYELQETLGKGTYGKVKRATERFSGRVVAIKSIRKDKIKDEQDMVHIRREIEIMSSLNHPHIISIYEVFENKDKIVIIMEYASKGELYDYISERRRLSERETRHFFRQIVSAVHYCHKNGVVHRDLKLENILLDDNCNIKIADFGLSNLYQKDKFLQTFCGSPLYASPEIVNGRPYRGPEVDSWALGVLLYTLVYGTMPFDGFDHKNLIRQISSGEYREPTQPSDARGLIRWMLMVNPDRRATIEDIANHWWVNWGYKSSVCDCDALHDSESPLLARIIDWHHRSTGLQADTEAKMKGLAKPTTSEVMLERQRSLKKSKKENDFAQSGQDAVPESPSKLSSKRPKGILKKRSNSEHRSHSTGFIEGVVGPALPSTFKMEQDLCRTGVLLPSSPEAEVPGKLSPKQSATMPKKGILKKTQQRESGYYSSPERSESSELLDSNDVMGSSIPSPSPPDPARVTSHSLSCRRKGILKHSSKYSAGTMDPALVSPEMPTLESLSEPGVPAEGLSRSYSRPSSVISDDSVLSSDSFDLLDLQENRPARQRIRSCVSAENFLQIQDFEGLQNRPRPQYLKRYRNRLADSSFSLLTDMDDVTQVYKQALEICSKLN

As to `C=CC(=O)Nc1cccc(Oc2nc(Nc3ccc(N4CCN(C)CC4)cc3OC)ncc2Cl)c1`, the results for the Kd in data set [1] and in data set [9] were 0.091 µM and 0.033 µM, respectively. Further, the result in the data set on Mus musculus [2], in the data set with Mus musculus [4], with PC-9, in the data set on Mus musculus [8], in the data set with Mus musculus [11] and in the data set on Mus musculus [13] was Active. In addition, the concentration at 1 h in data set [3] came out at 0.228 µg/mL. For the same compound, the IC50 in “cells [5]” was greater than 3.3 µM; in the data set with BaF3 [6], 0.157 µM; in the data set with BaF3 [7] it was 1.86 µM; in data set [12], 3.76 µM; with BaF3 [16], 0.002 µM; in the data set on NCI-H3255 it was 0.089 µM. In the data set “cells [18]”, this compound displayed an IC50 of 0.047 µM. Further, the bioavailability in data set [10] is 24.5%. Moreover, the half-life in data set [14] was 2.46 h. In data set [15], the AUC(0-inf) was determined as 2.4 µg·h/mL. The compound further yielded an MRT in data set [17] of 1.51 h. The same compound gave a concentration at 6 h in data set [19] of 0.14 µg/mL. Further, in [20], the concentration at 0.5 h is 0.397 µg/mL. Also, the concentration at 8 h in data set [21] is 0.008 µg/mL.
